The source of these data is ChEMBL document CHEMBL4304781, “Development of Highly Selective Pyrimidine-Based Aldosterone Synthase (CYP11B2) Inhibitors” (ACS Med Chem Lett, 2019).

Converted amounts (≈) assume the structure as drawn.

The target of data set [1] is T1, Cytochrome P450 11B1, mitochondrial (Homo sapiens, UniProt P15538).
T1 sequence (P15538 whole entry): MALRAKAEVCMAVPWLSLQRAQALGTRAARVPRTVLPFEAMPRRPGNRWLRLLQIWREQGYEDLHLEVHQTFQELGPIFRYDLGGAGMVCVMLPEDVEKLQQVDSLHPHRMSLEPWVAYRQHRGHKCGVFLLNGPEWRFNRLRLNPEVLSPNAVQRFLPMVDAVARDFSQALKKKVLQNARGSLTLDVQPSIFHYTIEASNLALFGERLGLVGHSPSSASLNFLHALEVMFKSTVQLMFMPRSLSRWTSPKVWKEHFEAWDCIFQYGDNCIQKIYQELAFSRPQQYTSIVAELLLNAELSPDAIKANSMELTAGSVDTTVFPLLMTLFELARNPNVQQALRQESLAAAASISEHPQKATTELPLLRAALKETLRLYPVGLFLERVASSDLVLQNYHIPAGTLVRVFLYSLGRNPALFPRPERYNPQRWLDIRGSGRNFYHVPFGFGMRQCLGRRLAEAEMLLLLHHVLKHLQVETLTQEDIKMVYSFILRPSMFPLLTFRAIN
The data set can be described thus: Inhibition of human recombinant CYP11B1 using deoxycortisol as substrate incubated for 60 mins by cell-based HPLC analysis. Format: ADME. An outline of the steps: (§1)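 Recombinant human CYP11B2 or CYP11B1. Substrate and product steroids both monitored by HPLC-MS. Selectivity taken as CYP11B1 IC50 / CYP11B2 IC50.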

The species entered for data set [2] is Homo sapiens. The data set can be described thus: Selectivity index, ratio of IC50 for human recombinant CYP11B1 to IC50 for human recombinant CYP11B2. The method in brief:
as §1

The nature of data set [3]: AUC (0 to 24 hrs) in cynomolgus monkey at 1 mg/kg, po measured after 24 or 72 hrs. The arrangement: time < 24 hr, dose 1 mg/kg, route oral. It is filed as ADME, organism-based, Macaca fascicularis. As to conditions: in vivo. An outline of the steps:
(§2)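 Male cynomolgus monkeys dosed orally at 1 mg/kg in 0.5% CMC, 0.1% Tween-80, 1% DMSO. Plasma drug concentrations followed out to 24 or 72 h. Cmax, Tmax, AUC0-24 and t1/2 derived from plasma levels.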

Data set [4] is described as follows: Half life in cynomolgus monkey at 1 mg/kg, po measured after 24 or 72 hrs. Format: ADME, organism-based, Macaca fascicularis. As to conditions: in vivo. The method in brief:
as §2

Data set [5] in a line: Stability in cynomolgus monkey liver microsomes assessed as parent compound remaining at 1 uM measured after 65 mins by LC/MS-MS analysis. Format: ADME, Macaca fascicularis, Microsome. As to conditions: read-out: Stability. An outline of the steps: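 Parent compound percentage remaining after 65 min incubation with cynomolgus monkey liver microsomes.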
Data set [6] is described as follows: Cmax in cynomolgus monkey at 1 mg/kg, po measured after 24 or 72 hrs. Also on record: dose 1 mg/kg, route oral. It is filed as ADME, organism-based, Macaca fascicularis. As to conditions: in vivo. An outline of the steps:
as §2

Data set [7] is described as follows: Tmax in cynomolgus monkey at 1 mg/kg, po measured after 24 or 72 hrs. As to conditions: in vivo. It is filed as ADME, organism-based, Macaca fascicularis. The method in brief:
as §2

A short description of data set [8]: Thermodynamic solubility in phosphate free buffer pH 7.4 incubated for 24 hrs by HPLC/LCMS-MS based shake flask method. It is filed as physicochemical. To be noted: read-out: Therm_solubility.
For data set [9], the target named is T2, Cytochrome P450 11B2, mitochondrial (Homo sapiens, UniProt P19099).
T2 sequence (P19099 whole entry): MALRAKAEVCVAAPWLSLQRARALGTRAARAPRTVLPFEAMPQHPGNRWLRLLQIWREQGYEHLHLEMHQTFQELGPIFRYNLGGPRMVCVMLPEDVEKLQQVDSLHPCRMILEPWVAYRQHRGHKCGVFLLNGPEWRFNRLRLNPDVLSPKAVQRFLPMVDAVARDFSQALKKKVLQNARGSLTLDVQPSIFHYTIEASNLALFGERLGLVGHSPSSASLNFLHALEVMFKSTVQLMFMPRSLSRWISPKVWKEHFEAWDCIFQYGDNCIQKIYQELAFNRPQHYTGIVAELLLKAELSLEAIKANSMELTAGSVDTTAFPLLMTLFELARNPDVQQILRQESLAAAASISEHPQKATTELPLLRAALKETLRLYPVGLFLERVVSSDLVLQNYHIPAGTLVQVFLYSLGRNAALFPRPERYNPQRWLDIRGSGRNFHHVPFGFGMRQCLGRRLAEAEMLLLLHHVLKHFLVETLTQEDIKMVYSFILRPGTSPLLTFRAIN
The data set can be described thus: Inhibition of human recombinant CYP11B2 using deoxycorticosterone as substrate incubated for 90 mins by cell-based HPLC analysis. The method in brief:
as §1

In data set [10] the test system is Cynomolgus monkey. The data set can be described thus: In vivo inhibition of CYP11B2 in cynomolgus monkey assessed as reduction in ACTH-induced plasma aldosterone AUC administered orally 10 mins prior to ACTH stimulation for 7 days. It is filed as functional, organism-based. As to conditions: Macaca fascicularis. An outline of the steps:
(§3)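 Conscious male cynomolgus monkeys. Day 1: vehicle, then ACTH challenge to drive adrenal steroidogenesis. Repeated after 7-day recovery with oral compound at 0.2, 1 and 3 mg/kg given 10 min before ACTH. Plasma aldosterone, cortisol, DOC and 11-deoxycortisol measured and AUCs calculated. Day 8 change expressed against each animal's own day 1 steroid AUC.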

The species named for data set [11] is Homo sapiens. The data set can be described thus: Selectivity index, ratio of IC50 for CYP17 (unknown origin) to IC50 for human recombinant CYP11B2.
In data set [12] the test system is Cynomolgus monkey. The data set can be described thus: Effect on ACTH-induced cortisol level in cynomolgus monkey at 0.2 to 3 mg/kg, po administered 10 mins prior to ACTH stimulation for 7 days. It is filed as ADME, organism-based, Macaca fascicularis. As to conditions: in vivo. The method in brief:
as §3

For data set [13], the species on record is Homo sapiens. The data set can be described thus: Selectivity index, ratio of IC50 for CYP2C9 (unknown origin) to IC50 for human recombinant CYP11B2.
For data set [14], the species on record is Homo sapiens. The data set can be described thus: Selectivity index, ratio of IC50 for CYP3A4 (unknown origin) to IC50 for human recombinant CYP11B2.
Data set [15] deals with Cynomolgus monkey. The data set can be described thus: In vivo inhibition of CYP11B2 in cynomolgus monkey assessed as reduction in ACTH-induced plasma aldosterone AUC at 1 mg/kg, po administered 10 mins prior to ACTH stimulation for 7 days relative to control. It is filed as functional. As to conditions: Macaca fascicularis. An outline of the steps: as §3
Data set [16] in a line: Fraction unbound in cynomolgus monkey plasma incubated for 6 hrs by HPLC-MS/MS analysis. It is filed as ADME, cell-free, Macaca fascicularis.
For data set [17], the system named is Cynomolgus monkey. The data set can be described thus: Effect on ACTH-induced 11-deoxycortisol level in cynomolgus monkey at 0.2 to 3 mg/kg, po administered 10 mins prior to ACTH stimulation for 7 days. It is filed as ADME, organism-based, Macaca fascicularis. To be noted: in vivo. The method in brief: as §3
The target in a further data set is T3, Aromatase (Homo sapiens, UniProt P11511).
T3 sequence (P11511 whole entry): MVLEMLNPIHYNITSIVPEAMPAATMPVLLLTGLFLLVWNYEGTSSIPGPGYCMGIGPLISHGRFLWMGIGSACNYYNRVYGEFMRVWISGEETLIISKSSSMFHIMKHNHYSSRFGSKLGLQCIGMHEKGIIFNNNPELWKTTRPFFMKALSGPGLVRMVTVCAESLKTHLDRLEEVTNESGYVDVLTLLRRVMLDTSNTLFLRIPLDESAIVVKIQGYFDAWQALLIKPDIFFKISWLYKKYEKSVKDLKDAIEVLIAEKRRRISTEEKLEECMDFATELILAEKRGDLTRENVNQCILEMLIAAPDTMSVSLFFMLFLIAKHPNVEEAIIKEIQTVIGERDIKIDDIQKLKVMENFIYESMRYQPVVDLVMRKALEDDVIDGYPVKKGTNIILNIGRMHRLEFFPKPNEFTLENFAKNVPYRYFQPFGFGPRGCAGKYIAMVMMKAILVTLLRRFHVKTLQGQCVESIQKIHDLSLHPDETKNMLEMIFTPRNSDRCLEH
The data set can be described thus: Inhibition of CYP19 (unknown origin).

Data set [18] concerns Cynomolgus monkey. The data set can be described thus: In vivo inhibition of CYP11B2 in cynomolgus monkey assessed as reduction in ACTH-induced plasma aldosterone AUC at 3 mg/kg, po administered 10 mins prior to ACTH stimulation for 7 days relative to control. Format: functional. As to conditions: Macaca fascicularis. The method in brief: as §3
The species entered for data set [19] is Homo sapiens. The data set can be described thus: Selectivity index, ratio of IC50 for CYP19 (unknown origin) to IC50 for human recombinant CYP11B2.
The species named for data set [20] is Homo sapiens. The data set can be described thus: Selectivity index, ratio of IC50 for CYP2D6 (unknown origin) to IC50 for human recombinant CYP11B2.
For data set [21], the system named is Cynomolgus monkey. The data set can be described thus: Effect on ACTH-induced DOC level in cynomolgus monkey at 0.2 to 3 mg/kg, po administered 10 mins prior to ACTH stimulation for 7 days. It is filed as ADME, organism-based, Macaca fascicularis. As to conditions: in vivo. An outline of the steps:
as §3

A short description of data set [22]: Inhibition of cynomolgus monkey CYP11B2. The arrangement: species or system Macaca fascicularis.
For data set [23], the system named is Cynomolgus monkey. The data set can be described thus: In vivo inhibition of CYP11B2 in cynomolgus monkey assessed as reduction in ACTH-induced plasma aldosterone AUC at 0.2 mg/kg, po administered 10 mins prior to ACTH stimulation for 7 days relative to control. To be noted: Macaca fascicularis. Format: functional. The method in brief: as §3
Data set [24] is described as follows: Inhibition of cynomolgus monkey CYP11B1. It is filed as ADME, Macaca fascicularis.
The species named for another data set is Macaca fascicularis. The data set can be described thus: Selectivity index, ratio of IC50 for cynomolgus monkey CYP11B1 to IC50 for cynomolgus monkey CYP11B2.
The species entered for data set [25] is Homo sapiens. The data set can be described thus: Selectivity index, ratio of IC50 for CYP2C19 (unknown origin) to IC50 for human recombinant CYP11B2.

On to `N#Cc1ccc2nc(-c3cncnc3C(F)(F)F)n(C3CC3)c2n1`, for which the IC50 was determined as 4810 nM in data set [1] and 24 nM in data set [9]. The Ratio IC50 in the data set filed under Homo sapiens [2] was determined as 200. Also, the area under the curve AUC(0-t) at 24 h in data set [3] is 10.1 µM·h. Further, the half-life in data set [4] was 5.3 h. Further, the remaining at 65 min, 1 µM in data set [5] was found to be 87%. Moreover, the Cmax in [6] is 1680 nM. In data set [7], the Tmax is 0.5 h. Moreover, the solubility thermodynamic at 24 h in data set [8] turned out to be 153 µM (≈ 50.5 µg/mL).

As for `Fc1cc2nc(-c3cncnc3C(F)(F)F)n(C3CC3)c2cc1F`, the IC50 in [1] is 4770 nM; at Aromatase it was 6440 nM; in data set [22] it was 13 nM; in [24] it was 8850 nM; in data set [9], 25 nM. In addition, the inhibition entry in the data set with Cynomolgus monkey [10] was “Dose-dependent effect”. Besides, the Ratio IC50 in the data set listed under Homo sapiens [11] is over 1000; in the data set listed under Homo sapiens [13], over 1000; in the data set filed under Homo sapiens [14] it was over 1000; in the data set listed under Homo sapiens [2], 190; in the data set listed under Homo sapiens [19] it was 250; in the data set filed under Homo sapiens [20], over 1000. In addition, the Ratio IC50 is 702 in the data set filed under Macaca fascicularis and over 1000 in the data set filed under Homo sapiens [25]. In addition, the Activity result in the data set on Cynomolgus monkey [12], with Cynomolgus monkey [17] and in the data set with Cynomolgus monkey [21] was “Non-Toxic” throughout. Besides, the inhibition in vivo at 1 mg/kg in the data set on Cynomolgus monkey [15] was 88%. In data set [16], this compound yielded a fraction unbound at 6 h of 0.16. The compound also gave an exposure AUC(0-t) at 24 h in data set [3] of 7.8 µM·h. The half-life in [4] is 30 h. The inhibition in vivo at 3 mg/kg with Cynomolgus monkey [18] amounted to 93%. Besides, the remaining at 65 min, 1 µM in data set [5] was 99%. This compound also displayed a Cmax in [6] of 410 nM. The Tmax in data set [7] came out at 2 h. For the same compound, the inhibition in vivo at 0.2 mg/kg in the data set on Cynomolgus monkey [23] was 68%. In data set [8], the solubility thermodynamic at 24 h turned out to be 9 µM (≈ 3.06 µg/mL).

`N#Cc1ccc2nc(-c3cncnc3C(F)F)n(C3CC3)c2c1`: the IC50 was found to be 2030 nM in data set [1] and 9 nM in [9]. Besides, the Ratio IC50 in the data set listed under Homo sapiens [2] was 226. The same compound yielded an AUC(0-t) at 24 h in data set [3] of 8.3 µM·h. Besides, the half-life in data set [4] is 5.4 h. Further, the remaining at 65 min, 1 µM in data set [5] came out at 84%. The concentration in [6] peaked (Cmax) at 1000 nM. The Tmax in data set [7] was found to be 2 h.

In the case of `N#Cc1ccc2nc(-c3cncnc3C(F)F)n(C3CC3)c2n1`, the IC50 was 3930 nM in data set [1] and 29 nM in data set [9]. Also, the Ratio IC50 in the data set filed under Homo sapiens [2] was found to be 135. The compound further displayed an exposure AUC(0-t) at 24 h in data set [3] of 32.2 µM·h. Further, the half-life in [4] was 7.5 h. In addition, the remaining at 65 min, 1 µM in data set [5] turned out to be 101%. The same compound showed a Cmax in [6] of 2880 nM. In addition, the Tmax in [7] was 2 h.
